Compound activity: PubChem BioAssay, several laboratories
NR2E3 ag-1: inhibitors of NR2E3-RetCOR corepressor binding, primary screen, NR2E3 agonist project, biochemical, TR-FRET, GST-NR2E3, biotin-RetCOR | inhibition of corepressor binding, % at 4.78 µM | 320,000 compounds, 0.12% hits | Photoreceptor-specific nuclear receptor (Homo sapiens), Q9Y5X4 | 1536-well | AID 2300, 2010;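 active = percent inhibition above the cutoff of mean plus 3 SD of all tested compounds, set per screening campaign, cut at about 20% in these data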;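 note: 0% = DMSO wells and 100% = biotin wells as full block of FRET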
Target sequence (Q9Y5X4 whole entry, looked up): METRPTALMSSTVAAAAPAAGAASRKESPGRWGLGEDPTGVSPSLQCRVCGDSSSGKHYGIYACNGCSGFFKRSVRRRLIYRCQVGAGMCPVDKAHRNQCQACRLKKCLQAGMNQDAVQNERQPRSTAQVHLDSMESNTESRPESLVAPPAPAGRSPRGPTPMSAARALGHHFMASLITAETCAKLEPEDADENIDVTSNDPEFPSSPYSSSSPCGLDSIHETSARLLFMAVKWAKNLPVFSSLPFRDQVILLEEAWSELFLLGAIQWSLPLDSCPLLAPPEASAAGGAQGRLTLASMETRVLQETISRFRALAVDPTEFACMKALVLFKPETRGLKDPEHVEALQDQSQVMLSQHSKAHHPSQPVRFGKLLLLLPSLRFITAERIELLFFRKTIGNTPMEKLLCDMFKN
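System: GST-tagged NR2E3 plus biotinylated RetCOR corepressor; Buffer or medium: pH 7.5 Tris-based buffer; Probe or stimulus: RetCOR corepressor, biotinylated, 7 nM; Doses: compound at 4.8 µM, single dose; Schedule: 5 h incubation at 4 °C; Technique: time-resolved FRET; Evaluation: percent inhibition of TR-FRET ratio; Replication: one well per compound, singlicate testing.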
T cell modulator: modulators of CD8 T cell-vesicle binding, primary screen, mouse 2C CD8+ T cells, flow cytometry; 330,000 compounds, 0.068% hits; response (vesicle binding), % at 7 µM; 2C CD8+ T cell-vesicle binding; stronger effect = lower value;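 active = response, share of CD8 T cells binding vesicles, and their 90th percentile fluorescence all below set limits, cut at about 80% in these data, passing the limit was not always enough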;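 note: values below 100% mean blocked vesicle binding to the CD8+ T cells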
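material = purified 2C TCR transgenic mouse naive CD8+ T cells | controls = Unloaded micro-vesicles (low), QL9 vesicles with 0.7% DMSO (high) | detection = cytometric PE anti-B7-1 and Alexa647 anti-CD8 signals after 1% paraformaldehyde fixation | incubation = binding step 1.5 h, 37 °C, antibody labelling 20 min, ice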
NR2E3 ag-2: NR2E3 agonists in two-hybrid cells, primary screen, cell-based, luminescence, CHO-S, Gal4-NCOR/VP16-NR2E3; luciferase; inhibition of corepressor binding, % at 3.98 µM; Photoreceptor-specific nuclear receptor (Homo sapiens), Q9Y5X4; 360,000 compounds, 0.35% hits;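 active = inhibition above the mean of all tested compounds plus 3 SD, cut at about 70% in these data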;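 note: 0% = DMSO with NR2E3 transfected cells and 100% = cells lacking NR2E3 construct; higher means lower luciferase signal from less NR2E3 corepressor binding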
FXN GAA850 act: FXN promoter activators, primary screen, cell-based, luciferase luminescence, HEK293 lucGAA850 | HEK293 lucGAA850 FXN promoter luciferase reporter, 24 h; percent of 10 µM SAHA response | activation, % at 6 µM | 360,000 compounds, 0.56% hits | AID 540364, 2011;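 active = activation above the average of all compounds screened plus 3 SD, cutoff fixed separately per campaign, cut at about 7.5% in these data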;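 note: 0% = DMSO wells and 100% = 10 µM SAHA wells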
Myeloid diff MLP: induction of myeloid progenitor differentiation, primary screen, cell-based, flow cytometry, MLPCN library | 360,000 compounds, 1% hits | calls only at 10 µM | ER-HoxA9 myeloid progenitors, lysozyme-GFP differentiation;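 active = normalized GFP-positive differentiation at or above the plate's own cutoff, the solvent-only control mean plus 3 SD; inconclusive = no clear call, values can overlap the other calls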;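 note: cells exposed to compound for four days before flow analysis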
NR2E3 ag confirm: NR2E3 agonist confirmation in cells, cell-based, luminescence, CHO-S two-hybrid. shares compounds with NR2E3 ag-2. CHO-S mammalian two-hybrid NR2E3-NCOR, luciferase luminescence. inhibition, % at 3.98 µM. 2,300 compounds, 51% hits;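 active = average inhibition above a cutoff equal to the mean inhibition of all tested compounds plus one SD, cut at about 70% in these data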;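 note: 0% = DMSO in NR2E3 cells and 100% = DMSO in cells lacking NR2E3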
VP16 counter: GAL4-VP16 reporter modulators, confirmation, counter-screen for NR2E3 agonist project, cell-based, luminescence, CHO-S, high throughput | 2,300 compounds, 29% hits | shares compounds with NR2E3 ag-2 | CHO-S GAL4-VP16 luciferase reporter | inhibition, % at 3.98 µM | AID 624379, 2012;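 active = mean inhibition above a cutoff equal to the average over all tested compounds plus one standard deviation, cut at about 70% in these data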;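 note: luciferase from a UAS reporter driven by GAL4-VP16 transactivation; 0% = DMSO with VP16-transfected cells and 100% = DMSO with cells lacking VP16; higher means less reporter light so more repression of VP16 activity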
* hit, by the source's call; i = inactive; ? = inconclusive; / = no result shown; + = active, no number. Only some compounds are listed: those with a hit (about 2% of all), similar ones and a draw of the others.

SMILES	NR2E3 ag-1	T cell modulator	NR2E3 ag-2	FXN GAA850 act	Myeloid diff MLP	NR2E3 ag confirm	VP16 counter
Cc1ccc(Cn2c(O)c(N=O)c3ccccc32)cc1	2	326	4	0	i	/	/
COc1ccccc1C(=O)NCCC(=O)NCC1COc2ccccc2O1 (configuration not stated)	4	415	-24	2	i	/	/
CC(C)CNc1ncnc2c1ncn2[C@H]1CN(Cc2ccc(-c3ccccc3)cc2)C[C@@H](CO)O1	/	/	63	-4	i	89*	67
COC(=O)c1c(C)[nH]c(C(=O)COC(=O)Cn2cc(C(F)(F)F)ccc2=O)c1C	/	/	-17	3	i	/	/
COc1ccc(CCn2c(=N)c(C(=O)NCC3CCCO3)cc3c(=O)n4ccccc4nc32)cc1 (configuration not stated)	-4	368	-26	1	?	/	/
Cn1c(COc2ccccc2O)[n+](C)c2ccccc21	0	146	4	2	i	/	/
CCOc1ccc(C2C(C(=O)c3ccco3)=C(O)C(=O)N2CCCn2ccnc2)cc1 (configuration not stated)	/	/	-25	1	i	/	/
O=C(CNC(=O)C1CC1)Nc1ccc(F)c(F)c1F	/	388	-23	1	i	/	/
CCCNC(=O)c1ccc(N2CCC3(CC2)CC(c2cccc(Br)c2)=NO3)c([N+](=O)[O-])c1	-1	367	57	-3	?	74*	59
Cc1c(/C(O)=C2/C(=O)C(=O)N(CCN3CCOCC3)C2c2ccccn2)cnn1-c1ccccc1 (configuration not stated)	0	136	84*	-15	i	33	57
CCn1nc(C)c(NC(=O)/C=C/c2cnn(C)c2C)c1C	1	277	2	1	i	/	/
COc1ccc(-c2cn(CC[C@@H]3CC[C@H](NC(=O)Cc4ccccn4)[C@@H](CO)O3)nn2)cc1	/	/	/	/	i	/	/
Cc1ccn2c(Nc3ccccc3)c(-c3ccccn3)nc2c1	-2	185	68	2	i	91*	64
CC[C@@H](C(=O)[C@@H](C)[C@@H](O)[C@H](C)[C@@H]1O[C@@H]([C@@H](CC)C(=O)O)CC[C@@H]1C)[C@H]1O[C@]2(C=C[C@@H](O)[C@]3(CC[C@@](C)([C@H]4CC[C@](O)(CC)[C@H](C)O4)O3)O2)[C@H](C)C[C@@H]1C	/	/	102*	-11	?	100*	84*
CC1(C)Cc2c(C#N)c(NCC3CCCO3)nc(-c3ccco3)c2CO1 (configuration not stated)	-2	185	-5	1	i	/	/
Cc1cccc(C)c1N1CCN(C(c2cc3ccccc3o2)c2nnnn2C(C)(C)C)CC1 (configuration not stated)	/	/	75*	/	?	84*	67
CC1(C(=O)NS(=O)(=O)c2ccc(Cl)s2)CCN1C(=O)c1ccc(C2CCCCC2)cc1 (configuration not stated)	/	/	4	-1	i	/	/
Cc1ccc2nc(-c3ccccn3)c(Nc3ccccc3C)n2c1	-5	250	94*	0	i	34	-39
CCc1nnc(NC(=O)CSc2nnc3nc(C)cc(C)n23)s1	6	179	-19	-2	i	/	/
Cc1cccc(NC(=S)N=Nc2c(O)n(CN3CCOCC3)c3ccccc23)c1C	0	725	72*	-2	i	15	22
COc1ccc(CCNC(=O)Nc2nc(C(N)COCc3ccccc3)cs2)cc1OC (configuration not stated)	/	/	4	2	i	/	/
Cc1ccc(CCCNC(=O)C2CCC(=O)N(Cc3cccc(F)c3)C2)cc1 (configuration not stated)	-1	260	1	4	?	/	/
CC(=NNC(=S)N1CC2CCC(CC2)C1)c1cnccn1	/	/	76*	4	?	-20	-26
